# Calls of active or inactive are those of the source. No cut-off for these calls is given here.
# Legend:
# Rattus norvegicus [1] = assay: Antihypertensive activity was determined in cannulated spontaneously hypertensive rats(SHR) and heart rate response was reported to reduce by 10-25% after 4 hr at a peroral dose of 5 mg/kg; assay type: functional, organism-based; set-up: dose 5 mg/kg
# Rattus norvegicus [2] = assay: Vasopressor responses to epinephrine as a measure of the alpha-1-adrenoceptor blocking activity at 50 mg/kg administered orally was reported to be antagonized; assay type: functional, organism-based; set-up: dose 50 mg/kg
# Rattus norvegicus [3] = assay: Antihypertensive activity was determined in cannulated spontaneously hypertensive rats(SHR) and heart rate response was reported to be reduce by 10-25% after 4 hr at a dose of 50 mg/kg; assay type: functional, organism-based; set-up: dose 50 mg/kg
# Rattus norvegicus [4] = assay: Antihypertensive activity was determined in cannulated spontaneously hypertensive rats(SHR) and heart rate response was reported to reduce by 10-25% after 4 hr at a peroral dose of 10 mg/kg; assay type: functional, organism-based; set-up: dose 10 mg/kg
# Rattus norvegicus [5] = assay: Vasopressor responses to epinephrine as a measure of the alpha-1-adrenoceptor blocking activity at 10 mg/kg administered orally was reported to be reversed; assay type: functional, organism-based; set-up: dose 10 mg/kg
# Rattus norvegicus [6] = assay: Antihypertensive activity was determined in cannulated spontaneously hypertensive rats(SHR) and maximum decrease of mean arterial blood pressure (MABP) at 0.5 mg/kg oral dose; assay type: functional, Artery
# Method in brief: (§1)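 Cannulated SHR given compound by gastric gavage in 0.5% methylcellulose (5 mL/kg), doses 0.1–50 mg/kg, 4–8 animals per dose, after 1-h equilibration. MABP recorded for 4 h; maximal % decrease reported with time to peak effect. Significance by two-way analysis of variance.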
# Rattus norvegicus [7] = assay: Antihypertensive activity was determined in cannulated spontaneously hypertensive rats(SHR) and maximum decrease of mean arterial blood pressure (MABP) at 50 mg/kg oral dose; assay type: functional, Artery; method in brief: as §1
# Rattus norvegicus [8] = assay: Antihypertensive activity was determined in cannulated spontaneously hypertensive rats(SHR) and maximum decrease of mean arterial blood pressure (MABP) at 5 mg/kg oral dose; assay type: functional, Artery; method in brief: as §1
# Rattus norvegicus [9] = assay: Antihypertensive activity was determined in cannulated spontaneously hypertensive rats(SHR) and marked bradycardia was reported at a dose of 50 mg/kg; assay type: functional, organism-based; set-up: dose 50 mg/kg
# Rattus norvegicus [10] = assay: Vasopressor responses to epinephrine as a measure of the alpha-1-adrenoceptor blocking activity at 0.5 mg/kg administered orally was reported to be antagonized; assay type: functional, organism-based; set-up: dose 0.5 mg/kg
# Rattus norvegicus [11] = assay: Antihypertensive activity was determined in cannulated spontaneously hypertensive rats(SHR) and maximum decrease of mean arterial blood pressure (MABP) at 10 mg/kg oral dose; assay type: functional, Artery; method in brief: as §1
# Rattus norvegicus [12] = assay: Antihypertensive activity was determined in cannulated spontaneously hypertensive rats(SHR) and maximum decrease of mean arterial blood pressure (MABP) at 1 mg/kg oral dose; assay type: functional, Artery; method in brief: as §1
# Rattus norvegicus [13] = assay: Antihypertensive activity was determined in cannulated spontaneously hypertensive rats(SHR) and maximum decrease of mean arterial blood pressure (MABP) at 2.5 mg/kg oral dose; assay type: functional, Artery; method in brief: as §1
# Rattus norvegicus [14] = assay: Vasopressor responses to epinephrine as a measure of the alpha-1-adrenoceptor blocking activity at 1 mg/kg administered orally was reported to be antagonized; assay type: functional, organism-based; set-up: dose 1 mg/kg
# Rattus norvegicus [15] = assay: Vasopressor responses to epinephrine as a measure of the alpha-1-adrenoceptor blocking activity at 2.5 mg/kg administered orally was reported to be reversed; assay type: functional, organism-based; set-up: dose 2.5 mg/kg
# Rattus norvegicus [16] = assay: Antihypertensive activity was determined in cannulated spontaneously hypertensive rats(SHR) and heart rate response was reported to reduce by 10-25% after 4 hr at a peroral dose of 1.0 mg/kg; assay type: functional, organism-based; set-up: dose 1 mg/kg
# Rattus norvegicus [17] = assay: Antihypertensive activity was determined in cannulated spontaneously hypertensive rats(SHR) and heart rate response was reported to reduce by 10-25% after 4 hr at a peroral dose of 2.5 mg/kg; assay type: functional, organism-based; set-up: dose 2.5 mg/kg
# Rattus norvegicus [18] = assay: Antagonism of vasopressor responses to epinephrine as a measure of the alpha-1-adrenoceptor blocking activity at 5 mg/kg administered orally was reported to be reversed; assay type: functional, organism-based; set-up: dose 5 mg/kg
# Rattus norvegicus [19] = assay: Vasopressor responses to epinephrine as a measure of the alpha-1-adrenoceptor blocking activity at 0.25 mg/kg administered orally was reported to be reversed; assay type: functional, organism-based; set-up: dose 0.25 mg/kg
# Rattus norvegicus [20] = assay: Vasopressor responses to epinephrine as a measure of the alpha-1-adrenoceptor blocking activity at 1 mg/kg administered orally was reported to be reversed; assay type: functional, organism-based; set-up: dose 1 mg/kg
# Rattus norvegicus [21] = assay: Antihypertensive activity was determined in cannulated spontaneously hypertensive rats(SHR) and heart rate response was reported to reduce by 10-25% after 4 hr at a peroral dose of 0.25 mg/kg; assay type: functional, organism-based; set-up: dose 0.25 mg/kg
# Rattus norvegicus [22] = assay: Antihypertensive activity was determined in cannulated spontaneously hypertensive rats(SHR) and marked bradycardia was reported at a dose of 10 mg/kg; assay type: functional, organism-based; set-up: dose 10 mg/kg
# Rattus norvegicus [23] = assay: Antihypertensive activity was determined in cannulated spontaneously hypertensive rats(SHR) and activity rating was given with respect to MABP values at 25 mg/kg oral dose;lowering MABP by 20-30% at 5 mg/kg and by 10-20% at 1-2.5 mg/kg; assay type: functional, organism-based
# Method in brief: (§2)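 Cannulated SHR dosed orally (gavage) in 0.5% methylcellulose, 5 mL/kg; 4–8 rats per dose. MABP monitored 4 h, maximal change taken. Rating scale: 0 = no significant activity at 50 mg/kg, stepping up to 6 = MABP fall >40% at 10 mg/kg and 10–20% at 0.25–1 mg/kg, based on % MABP decreases at set doses.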
# Rattus norvegicus [24] = assay: Antihypertensive activity was determined in cannulated spontaneously hypertensive rats(SHR) and maximum decrease of mean arterial blood pressure (MABP) at 25 mg/kg oral dose; assay type: functional, Artery; method in brief: as §1
# Rattus norvegicus [25] = assay: Antihypertensive activity was determined in cannulated spontaneously hypertensive rats(SHR) and marked bradycardia was reported at a dose of 25 mg/kg; assay type: functional, organism-based; set-up: dose 25 mg/kg
# Rattus norvegicus [26] = assay: Vasopressor responses to epinephrine as a measure of the alpha-1-adrenoceptor blocking activity at 2.5 mg/kg administered orally was reported to be antagonized; assay type: functional, organism-based; set-up: dose 2.5 mg/kg; details: filed as antagonist
# Rattus norvegicus [27] = assay: Vasopressor responses to epinephrine as a measure of the alpha-1-adrenoceptor blocking activity at 25 mg/kg administered orally was reported to be antagonized; assay type: functional, organism-based; set-up: dose 25 mg/kg; details: filed as antagonist
# Rattus norvegicus [28] = assay: Vasopressor responses to epinephrine as a measure of the alpha-1-adrenoceptor blocking activity at 5 mg/kg administered orally was reported to be antagonized; assay type: functional, organism-based; set-up: dose 5 mg/kg; details: filed as antagonist
# Rattus norvegicus [29] = assay: Vasopressor responses to epinephrine as a measure of the alpha-1-adrenoceptor blocking activity at 25 mg/kg administered orally was reported to have no change; assay type: functional, organism-based; set-up: dose 25 mg/kg
# Rattus norvegicus [30] = assay: Vasopressor responses to epinephrine as a measure of the alpha-1-adrenoceptor blocking activity at 10 mg/kg administered orally was reported to have no change; assay type: functional, organism-based; set-up: dose 10 mg/kg
# Rattus norvegicus [31] = assay: Antihypertensive activity was determined in cannulated spontaneously hypertensive rats(SHR) and activity rating was given with respect to MABP values at 10 mg/kg oral dose;a decrease of MABP by >40% at 10 mg/kg and by 10-207; assay type: functional, organism-based; method in brief: as §2
# Rattus norvegicus [32] = assay: Antihypertensive activity was determined in cannulated spontaneously hypertensive rats(SHR) and activity rating was given with respect to MABP values at 25 mg/kg oral dose;MABP reduced by 15-25% and an appreciable antihypertensive at 2.5-5 mg/kg; assay type: functional, organism-based; set-up: dose 25 mg/kg
# Rattus norvegicus [33] = assay: Vasopressor responses to epinephrine as a measure of the alpha-1-adrenoceptor blocking activity at 25 mg/kg administered orally was reported to be slightly; assay type: functional, organism-based; set-up: dose 25 mg/kg
# Rattus norvegicus [34] = assay: Antihypertensive activity was determined in cannulated spontaneously hypertensive rats(SHR) and heart rate response was reported to reduce by 10-25% after 4 hr at a peroral dose of 25 mg/kg; assay type: functional, organism-based; set-up: dose 25 mg/kg
# Rattus norvegicus [35] = assay: Vasopressor responses to epinephrine as a measure of the alpha-1-adrenoceptor blocking activity at 10 mg/kg administered orally was reported to be potentiated; assay type: functional, organism-based; set-up: dose 10 mg/kg
Structure (SMILES),HR (Rattus norvegicus [1]),Activity (Rattus norvegicus [5]),Decrease in MABP (Rattus norvegicus [8]) [%],Decrease in MABP (Rattus norvegicus [11]) [%],Decrease in MABP (Rattus norvegicus [12]) [%],Decrease in MABP (Rattus norvegicus [13]) [%],Activity (Rattus norvegicus [15]),Activity (Rattus norvegicus [20]),Decrease in MABP (Rattus norvegicus [24]) [%],further results
Cc1c2n(c3ccccc13)CCC1C2N(C)CCN1C (configuration not stated),Heart rate response was reported to reduce by 10-25% after 4 hr at a peroral dose of 10 mg/kg,Vasopressor response reversed,,,,,,,,Activity (Rattus norvegicus [2]): Vasopressor response antagonized; HR (Rattus norvegicus [3]): Heart rate response was reported to be reduce by 10-25% after 4 hr at a dose of 50 mg/kg; HR (Rattus norvegicus [4]): Heart rate response was reported to reduce by 10-25% after 4 hr at a peroral dose of 10 mg/kg
CCN1CCN(C(C)C)C2CCn3c(c(C)c4cc(OC)ccc43)C21.Cl.Cl (configuration not stated),,,33,,,,,,,Decrease in MABP (Rattus norvegicus [6]): 8%; Decrease in MABP (Rattus norvegicus [7]): 43%; HR (Rattus norvegicus [9]): Heart rate response was reported to reduce by 10-25% after 4 hr at a peroral dose of 5.0 mg/kg; Activity (Rattus norvegicus [10]): Vasopressor response antagonized
Br.CCCN1CCN(CCC)C2c3c(C)c4ccccc4n3CCC21 (configuration not stated),Heart rate response was reported to reduce by 10-25% after 4 hr at a peroral dose of 1.0 mg/kg,Antagonism reversed,12,18,13,16,Antagonism reversed,,,Activity (Rattus norvegicus [14]): Antagonism reversed; HR (Rattus norvegicus [16]): Heart rate response was reported to reduce by 10-25% after 4 hr at a peroral dose of 1.0 mg/kg; HR (Rattus norvegicus [4]): Heart rate response was reported to reduce by 10-25% after 4 hr at a peroral dose of 1.0 mg/kg; HR (Rattus norvegicus [17]): Heart rate response was reported to reduce by 10-25% after 4 hr at a peroral dose of 1.0 mg/kg; Activity (Rattus norvegicus [18]): Antagonism reversed
CCN1CCN(C(C)C)C2CCn3c(c(C)c4ccccc43)C21 (configuration not stated),,Vasopressor response reversed,,56,40,52,Vasopressor response reversed,Vasopressor response reversed,,Activity (Rattus norvegicus [19]): Vasopressor response reversed; HR (Rattus norvegicus [21]): Heart rate response was reported to reduce by 10-25% after 4 hr at a peroral dose of 0.25 mg/kg; HR (Rattus norvegicus [16]): Heart rate response was reported to reduce by 10-25% after 4 hr at a peroral dose of 0.25 mg/kg; HR (Rattus norvegicus [17]): Heart rate response was reported to reduce by 10-25% after 4 hr at a peroral dose of 0.25 mg/kg
Br.CCCN1CCN(C(C)C)C2CCn3c(c(C)c4ccccc43)C21 (configuration not stated),,Vasopressor response reversed,,40,19,25,Vasopressor response reversed,Vasopressor response reversed,,HR (Rattus norvegicus [22]): Heart rate response was reported to reduce by 10-25% after 4 hr at a peroral dose of 1.0 mg/kg
O=C(NC1CCN(CCc2c[nH]c3ccccc23)CC1)c1ccccc1 [INDORAMIN],Active,,29,,,12,,,40,Activity rating (Rattus norvegicus [23]): Active; HR (Rattus norvegicus [25]): Active; Activity (Rattus norvegicus [26]): Antagonist; Activity (Rattus norvegicus [27]): Antagonist; Activity (Rattus norvegicus [28]): Antagonist
Br.Br.CCN1CCNC2c3c(C)c4ccccc4n3CCC21 (configuration not stated),,,,23,,,,,26,Decrease in MABP (Rattus norvegicus [7]): 31%; HR (Rattus norvegicus [9]): Heart rate response was reported to reduce by 10-25% after 4 hr at a peroral dose of 25 mg/kg; Activity (Rattus norvegicus [29]): inactive; Activity (Rattus norvegicus [2]): Vasopressor response antagonized; Activity (Rattus norvegicus [30]): inactive
COc1cc2nc(N3CCN(C(=O)c4ccco4)CC3)nc(N)c2cc1OC [PRAZOSIN],,,,49,46,,,,,Decrease in MABP (Rattus norvegicus [6]): 35%; Activity rating (Rattus norvegicus [31]): Active
Br.CCCN1CCN(CC)C2CCn3c(c(C)c4ccccc43)C21 (configuration not stated),,Vasopressor response reversed,,42,13,24,Vasopressor response reversed,Vasopressor response reversed,,HR (Rattus norvegicus [22]): Heart rate response was reported to reduce by 10-25% after 4 hr at a peroral dose of 1.0 mg/kg
Cc1c2n(c3ccccc13)CCC1NCCNC21 (configuration not stated),,,,19,,,,,27,Activity rating (Rattus norvegicus [32]): MABP reduced by 15-25% and an appreciable antihypertensive at 2.5-5 mg/kg; Activity (Rattus norvegicus [33]): Vasopressor response potentiated; HR (Rattus norvegicus [34]): Heart rate response was reported to reduce by 10-25% after 4 hr at a peroral dose of 25 mg/kg; Activity (Rattus norvegicus [35]): Vasopressor response potentiated
